How the values were obtained:
[1] = test system: Senna occidentalis; assay: Drug level in Senna occidentalis (coffee senna) assessed as AMPA level at growth inhibition I50 level rate measured 7 days post treatment; assay type: organism-based; conditions: in vivo, 168 h
Outline: (§1)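 Greenhouse plants (28/22 °C, 13 h photoperiod) were sprayed with glyphosate at each species' I50 rate, with Tween 20-treated controls. Shoots were cut at 7 DAT and rinsed to remove surface herbicide. Pooled ground tissue (1 g) was water-extracted twice with sonication, acidified, and washed with methylene chloride. Extracts were derivatized with heptafluorobutanol/TFAA (90 °C, 1 h) and measured by GC-MS against derivatized standards, in duplicate.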

[2] = test system: Vigna unguiculata; assay: Drug level in Vigna unguiculata (cowpea) assessed as AMPA level at growth inhibition I50 level rate measured 7 days post treatment; assay type: organism-based; conditions: in vivo, 168 h; outline: as §1
[3] = test system: Glycine max; assay: Drug level in non glyphosate-resistant Glycine max (soybean) assessed as AMPA level at growth inhibition I50 level rate measured 7 days post treatment; assay type: organism-based; conditions: in vivo, 168 h; outline: as §1
[4] = test system: Glycine max; assay: Drug level in glyphosate-resistant Glycine max (soybean) assessed as AMPA level at growth inhibition I50 level rate measured 7 days post treatment; assay type: organism-based; conditions: in vivo, 168 h; outline: as §1
[5] = Drug level in non glyphosate-resistant Zea mays (maize) at growth inhibition I50 level rate measured 7 days post treatment; assay type: organism-based; conditions: in vivo, read-out: Drug uptake; outline: as §1
[6] = Drug level in Lolium multiflorum (Italian ryegrass) at growth inhibition I50 level rate measured 7 days post treatment; assay type: organism-based; conditions: in vivo, read-out: Drug uptake; outline: as §1
[7] = Drug level in glyphosate-resistant Zea mays (maize) at growth inhibition I50 level rate measured 7 days post treatment; assay type: organism-based; conditions: in vivo, read-out: Drug uptake; outline: as §1
[8] = Drug level in Abutilon theophrasti (velvetleaf) at growth inhibition I50 level rate measured 7 days post treatment; assay type: organism-based; conditions: in vivo, read-out: Drug uptake; outline: as §1
[9] = Drug level in Conyza canadensis (horseweed) at growth inhibition I50 level rate measured 7 days post treatment; assay type: organism-based; conditions: erigeron canadensis, in vivo; read-out: Drug uptake; outline: as §1
[10] = Drug level in Pueraria montana var. lobata ( kudzu) at growth inhibition I50 level rate measured 7 days post treatment; assay type: organism-based; conditions: in vivo, read-out: Drug uptake; outline: as §1
[11] = Drug level in Desmanthus illinoensis (Illinois bundleflower) at growth inhibition I50 level rate measured 7 days post treatment; assay type: organism-based; conditions: in vivo, read-out: Drug uptake; outline: as §1
[12] = Drug level in Sesbania herbacea at growth inhibition I50 level rate measured 7 days post treatment; assay type: organism-based; conditions: in vivo, read-out: Drug uptake; outline: as §1
[13] = Drug level in Senna occidentalis (coffee senna) at growth inhibition I50 level rate measured 7 days post treatment; assay type: organism-based; conditions: in vivo, read-out: Drug uptake; outline: as §1
[14] = Drug level in Senna obtusifolia (sicklepod) at growth inhibition I50 level rate measured 7 days post treatment; assay type: organism-based; conditions: in vivo, read-out: Drug uptake; outline: as §1
[15] = Drug level in Vigna unguiculata (cowpea) at growth inhibition I50 level rate measured 7 days post treatment; assay type: organism-based; conditions: in vivo, read-out: Drug uptake; outline: as §1
[16] = Drug level in non glyphosate-resistant Glycine max (soybean) at growth inhibition I50 level rate measured 7 days post treatment; assay type: organism-based; conditions: in vivo, read-out: Drug uptake; outline: as §1
[17] = Drug level in glyphosate-resistant Glycine max (soybean) at growth inhibition I50 level rate measured 7 days post treatment; assay type: organism-based; conditions: in vivo, read-out: Drug uptake; outline: as §1
[18] = test system: Lolium multiflorum; assay: Growth inhibition of Lolium multiflorum (Italian ryegrass) measured 7 days post treatment; assay type: functional
[19] = test system: Zea mays; assay: Growth inhibition of glyphosate-resistant Zea mays (maize) measured 7 days post treatment; assay type: functional
[20] = test system: Erigeron canadensis; assay: Growth inhibition of Conyza canadensis (horseweed) measured 7 days post treatment; assay type: functional
[21] = test system: Glycine max; assay: Growth inhibition of non glyphosate-resistant Glycine max (soybean) measured 7 days post treatment; assay type: functional
[22] = test system: Glycine max; assay: Growth inhibition of glyphosate-resistant Glycine max (soybean) measured 7 days post treatment; assay type: functional
[23] = test system: Pueraria montana var. lobata; assay: Growth inhibition of Pueraria montana var. lobata ( kudzu) measured 7 days post treatment; assay type: functional
[24] = test system: Desmanthus illinoensis; assay: Growth inhibition of Desmanthus illinoensis (Illinois bundleflower) measured 7 days post treatment; assay type: functional
[25] = test system: Sesbania herbacea; assay: Growth inhibition of Sesbania herbacea measured 14 days post treatment
[26] = test system: Vigna unguiculata; assay: Growth inhibition of Vigna unguiculata (cowpea) measured 14 days post treatment
[27] = test system: Senna obtusifolia; assay: Growth inhibition of Senna obtusifolia (sicklepod) measured 14 days post treatment
[28] = test system: Senna occidentalis; assay: Growth inhibition of Senna occidentalis (coffee senna) measured 14 days post treatment
[29] = test system: Abutilon theophrasti; assay: Growth inhibition of Abutilon theophrasti (velvetleaf) measured 14 days post treatment
[30] = test system: Zea mays; assay: Growth inhibition of non glyphosate-resistant Zea mays (maize) measured 14 days post treatment

O=C(O)CNCP(=O)(O)O [GLYPHOSATE]
Drug uptake [1]: 287 ng/g
Drug uptake [2]: 4765 ng/g
Drug uptake [3]: 668 ng/g
Drug uptake [4]: 119 ng/g
concentration at 168 h [5]: 851 ng/g
concentration at 168 h [6]: 7430 ng/g
concentration at 168 h [7]: 308 ng/g
concentration at 168 h [8]: 678 ng/g
concentration at 168 h [9]: 26300 ng/g
concentration at 168 h [10]: 5560 ng/g
concentration at 168 h [11]: 3270 ng/g
concentration at 168 h [12]: 38600 ng/g
concentration at 168 h [13]: 5910 ng/g
concentration at 168 h [14]: 6410 ng/g
concentration at 168 h [15]: 26800 ng/g
concentration at 168 h [16]: 25000 ng/g
concentration at 168 h [17]: 5830 ng/g
I50 [18]: 220 gAi/ha
I50 [19]: 93 gAi/ha
I50 [20]: 170 gAi/ha
I50 [21]: 250 gAi/ha
I50 [22]: 250 gAi/ha
I50 [23]: 77 gAi/ha
I50 [24]: 272 gAi/ha
I50 [25]: 456 gAi/ha
I50 [26]: 201 gAi/ha
I50 [27]: 252 gAi/ha
I50 [28]: 75 gAi/ha
I50 [29]: 122 gAi/ha
I50 [30]: 93 gAi/ha
